Test results as given in ChEMBL document CHEMBL3272141, “Potential long-acting anticonvulsants. 2. Synthesis and activity of succinimides containing an alkylating group on nitrogen or at the 3 position” (J Med Chem, 1977).
Activity calls are given as the source filed them. The rule behind the calls is not given here.

What was measured:
[1] = test system: Mus musculus; test: Anticonvulsant activity against maximal electroshock-induced seizures in Carworth Farms No.1 mouse up to 300 mg/kg; format: functional, organism-based; set-up: dose 300 mg/kg
Summary of the method: (§1)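 Male Carworth Farms No. 1 mice were used, with the highest dose tested being 300 mg/kg.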

[2] = test system: Mus musculus; test: Anticonvulsant activity against metrazole-induced seizures in Carworth Farms No.1 mouse up to 300 mg/kg; format: functional, organism-based; set-up: dose 300 mg/kg; summary of the method: as §1

SMILES | Activity [1] | Activity [2]
O=C1C=CC(=O)N1CCN1C(=O)CC(c2ccccc2)C1=O (stereo not drawn) | inactive | inactive
N#CCN1C(=O)CC(c2ccccc2)C1=O (stereo not drawn) | inactive | inactive
O=C(CCl)N1C(=O)CC(c2ccccc2)C1=O (stereo not drawn) | inactive | inactive
O=C1CC(c2ccccc2)C(=O)N1CCc1ccc(N2C(=O)C=CC2=O)cc1 (stereo not drawn) | inactive | inactive
CC(=O)Nc1ccc(CCN2C(=O)CC(c3ccccc3)C2=O)cc1 (stereo not drawn) | inactive | inactive
O=C1CC(c2ccccc2)C(=O)N1CCc1ccccc1 (stereo not drawn) | inactive | inactive
O=C(CCl)Nc1ccc(CCN2C(=O)CC(c3ccccc3)C2=O)cc1 (stereo not drawn) | inactive | inactive
NCCN1C(=O)CC(c2ccccc2)C1=O (stereo not drawn) | inactive | inactive
O=C(O)/C=C\C(=O)NCCN1C(=O)CC(c2ccccc2)C1=O (stereo not drawn) | inactive | inactive
Nc1ccc(CCN2C(=O)CC(c3ccccc3)C2=O)cc1 (stereo not drawn) | inactive | inactive
O=C(CCl)NCCCN1C(=O)CC(CCCNC(=O)CCl)(c2ccccc2)C1=O (stereo not drawn) | inactive | inactive
CN1C(=O)C(CCNC(=O)CCl)C(C)(c2ccccc2)C1=O (stereo not drawn) | inactive | inactive
O=C(O)/C=C\C(=O)Nc1ccc(CCN2C(=O)CC(c3ccccc3)C2=O)cc1 (stereo not drawn) | inactive | inactive
O=C(CCl)NCCN1C(=O)CC(c2ccccc2)C1=O (stereo not drawn) | inactive | inactive
